Source: ChEMBL document CHEMBL1136736, “In vitro and in vivo antitumor properties of tetrakis((trishydroxy- methyl)phosphine)gold(I) chloride” (J Med Chem, 2003)

Legend:
Assay type in all cases: functional, cell-based
AGS [1] = assay: Growth inhibition of AGS cell line at 0.54 nM derived from human gastric carcinoma; conditions: Stomach
Summary of the method: (§1)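 Tumor cells were exposed to the compound added as a methanol solution and cultured in a 5% CO2 incubator for 7 days (4 days for some table entries). Cells were counted, and percent growth inhibition = (mean control count − mean treated count)/mean control count × 100.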

AGS [2] = assay: Growth inhibition of AGS cell line at 13.72 nM derived from human gastric carcinoma; conditions: Stomach; summary of the method: as §1
AGS [3] = assay: Growth inhibition of AGS cell line at 2.74 nM derived from human gastric carcinoma; conditions: Stomach; summary of the method: as §1
HCT-15 [4] = assay: Growth inhibition of HCT-15 cell line at 0.54 nM derived from human colon carcinoma; summary of the method: as §1
HCT-15 [5] = assay: Growth inhibition of HCT-15 cell line at 13.72 nM derived from human colon carcinoma; summary of the method: as §1
HCT-15 [6] = assay: Growth inhibition of HCT-15 cell line at 2.74 nM derived from human colon carcinoma; summary of the method: as §1
LNCaP [7] = assay: Growth inhibition of LNCaP cell line at 0.54 nM derived from prostate cancer; conditions: Homo sapiens; summary of the method: as §1
LNCaP [8] = assay: Growth inhibition of LNCaP cell line at 13.72 nM derived from prostate cancer; conditions: Homo sapiens; summary of the method: as §1
LNCaP [9] = assay: Growth inhibition of LNCaP cell line at 2.74 nM derived from prostate cancer; conditions: Homo sapiens; summary of the method: as §1
PC-3 = assay: Growth inhibition of PC-3 cell line at 13.72 nM derived from prostate cancer; conditions: Homo sapiens; summary of the method: as §1

TETRAKIS((TRISHYDROXYMETHYL) PHOSPHINE)GOLD(I) CHLORIDE
inhibition (AGS [1]): 10.2%
inhibition (AGS [2]): 59.5%
inhibition (AGS [3]): 17.4%
inhibition (HCT-15 [4]): 22.5%
inhibition (HCT-15 [5]): 87.5%
inhibition (HCT-15 [6]): 58.3%
inhibition (LNCaP [7]): 47.4%
inhibition (LNCaP [8]): 83.9%
inhibition (LNCaP [9]): 59.2%
inhibition (PC-3): 27%
